{"source": "paper PMC9464755", "about": "(Advances in Therapy, 2022)", "key": {"[1]": {"conditions": "cited from earlier work"}, "[2]": {"conditions": "cited from earlier work", "remark": "listed apart in the source"}, "[3]": {"conditions": "healthy subjects; cited from earlier work"}, "[4]": {"conditions": "once-daily administration; cited from earlier work"}, "[5]": {"conditions": "cited from earlier work", "remark": "listed apart in the source"}, "[6]": {"assay": "Steady-state pharmacokinetics of lazertinib with", "assay_type": "in vivo, human", "conditions": "for CD15, arithmetic mean: 240 mg once daily; for DNAUCss, arithmetic mean / DNCmax,ss, arithmetic mean / DNCD15, arithmetic mean: 40–320 mg once daily; for DNAUCss, arithmetic mean / DNCmax,ss, arithmetic mean: steady state", "how_it_was_run": "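NSCLC patients dosed once daily, fasting, in 21-day cycles. AUCss and Cmax,ss came from non-compartmental analysis using actual sampling times over the dosing interval after the 22nd dose (cycle 2 day 1). CD15 is the trough before the 15th dose. Groups were compared using dose-normalized values within the dose-proportional range, plus raw values at 240 mg. Analysis was ANOVA on log-transformed values with group as fixed effect; geometric mean ratios with 90% CI.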"}, "[7]": {"system": "cytochrome P450 (CYP) 3A4", "conditions": "in vitro study; cited from earlier work"}, "[8]": {"conditions": "co-administered with omeprazole or ranitidine"}, "[9]": {"conditions": "co-administered with ranitidine (an H2RA)"}}, "note": "Read-outs that look alike come from different tables or passages of the source.", "data": [{"smiles": "O=C(c1ccc(F)c(F)c1Nc1ccc(I)cc1F)N1CC(O)([C@@H]2CCCCN2)C1", "note": "[cobimetinib]", "values": [{"measurement": "Effect of rabeprazole on exposure", "setting": "[1]; fed and fasted conditions", "result": "did not result in a statistically significant effect"}, {"measurement": "Fold less solubility", "setting": "[2]; pH 6.4 compared to pH 1.9", "result": 100, "unit": "fold"}]}, {"smiles": "C[C@@H](Oc1cc(-c2cnn(C3CCNCC3)c2)cnc1N)c1c(Cl)ccc(F)c1Cl", "note": "[crizotinib]", "values": [{"measurement": "Effect of esomeprazole on pharmacokinetics", "setting": "[1]", "result": "no clinically significant effect"}, {"measurement": "Solubility", "setting": "[2]; pH 1.6", "result": "> 10000", "unit": "µg/mL"}, {"measurement": "Solubility", "setting": "[2]; pH 7.7", "result": 100, "unit": "µg/mL"}]}, {"smiles": "C#Cc1cccc(Nc2ncnc3cc(OCCOC)c(OCCOC)cc23)c1", "note": "[erlotinib]", "values": [{"measurement": "AUC decreased by", "setting": "[1]; [8]", "result": "30–45%"}, {"measurement": "Cmax decreased by", "setting": "[1]; [8]", "result": "50–60%"}]}, {"smiles": "COc1cc2ncnc(Nc3ccc(F)c(Cl)c3)c2cc1OCCCN1CCOCC1", "note": "[gefitinib]", "values": [{"measurement": "AUC decreased to", "setting": "[1]; [9]", "result": 45, "unit": "%"}, {"measurement": "Cmax decreased to", "setting": "[1]; [9]", "result": 70, "unit": "%"}]}, {"smiles": "C=CC(=O)Nc1cc(Nc2nccc(-n3cc(CN(C)C)c(-c4ccccc4)n3)n2)c(OC)cc1N1CCOCC1", "note": "[lazertinib, Lazertinib]", "values": [{"measurement": "Effect of a high-fat meal on the pharmacokinetics", "setting": "[3]", "result": "did not significantly affect"}, {"measurement": "Time to reach steady state", "setting": "[4]", "result": "≤ 15", "unit": "days"}, {"measurement": "Solubility in aqueous media", "setting": "[5]; between pH 5.0 and 6.0", "result": "solubility decreasing"}, {"measurement": "Solubility in aqueous media", "setting": "[5]; pH 1.2–4.0", "result": "soluble"}, {"measurement": "Solubility in aqueous media", "setting": "[5]; pH 7.0–8.0", "result": "practically insoluble"}, {"measurement": "Reduction of exposure by ARAs at the steady state", "setting": "[6]; ARA group versus non-ARA group", "result": "approximately 10%"}, {"measurement": "Effect of co-administered ARAs on the steady state pharmacokinetics", "setting": "[6]; ARA group versus non-ARA group, all p values > 0.05", "result": "did not significantly affect"}, {"measurement": "CD15, arithmetic mean", "setting": "[6]; ARA group, trough day 15 of cycle 1, n=10", "result": "159.01 (62.4%) ng/mL"}, {"measurement": "DNAUCss, arithmetic mean", "setting": "[6]; ARA group, n=19", "result": "25.51 (59.9%) h·ng/mL/mg"}, {"measurement": "DNCmax,ss, arithmetic mean", "setting": "[6]; ARA group, n=19", "result": "1.97 (50.1%) ng/mL/mg"}, {"measurement": "DNCD15, arithmetic mean", "setting": "[6]; ARA group, trough day 15 of cycle 1, n=23", "result": "0.66 (62.1%) ng/mL/mg"}, {"measurement": "CD15, arithmetic mean", "setting": "[6]; Non-ARA group, trough day 15 of cycle 1, n=115", "result": "175.70 (59.4%) ng/mL"}, {"measurement": "DNAUCss, arithmetic mean", "setting": "[6]; Non-ARA group, n=105", "result": "27.61 (42.9%) h·ng/mL/mg"}, {"measurement": "DNCmax,ss, arithmetic mean", "setting": "[6]; Non-ARA group, n=105", "result": "2.14 (44.3%) ng/mL/mg"}, {"measurement": "DNCD15, arithmetic mean", "setting": "[6]; Non-ARA group, trough day 15 of cycle 1, n=203", "result": "0.72 (63.4%) ng/mL/mg"}, {"measurement": "Metabolizing enzyme", "setting": "[7]", "result": "predominantly metabolized by cytochrome P450 (CYP) 3A4"}]}, {"smiles": "COC(=O)c1ccc2c(c1)NC(=O)/C2=C(\\Nc1ccc(N(C)C(=O)CN2CCN(C)CC2)cc1)c1ccccc1", "note": "[nintedanib]", "values": [{"measurement": "Effect of PPI or H2RA on exposure", "setting": "[1]", "result": "neither PPI nor H2RA affected"}, {"measurement": "pH-dependent solubility profile", "setting": "[2]", "result": "increased solubility at acidic pH < 3"}]}, {"smiles": "Cc1ccc(C(=O)Nc2ccc(CN3CCN(C)CC3)c(C(F)(F)F)c2)cc1C#Cc1cnc2cccnn12", "note": "[ponatinib]", "values": [{"measurement": "Effect of lansoprazole on exposure", "setting": "[1]", "result": "did not have a clinically significant effect"}]}]}
